Our source for the IC50, Activity and IC90 values is ChEMBL document CHEMBL1153936, “Synthesis and pharmacological evaluation of (2-oxaadamant-1-yl)amines” (Bioorg Med Chem, 2009).

Experiment [1] has as its target Glutamate NMDA receptor. Description: Antagonist activity against NMDA receptor in rat cerebellar granule neurons assessed as inhibition of NMDA -induced increase in intracellular calcium level by Fura-2 AM dye based fluorimetry. The format is functional, cell-based. In short, it runs like this: (§1)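 Primary cerebellar granule neurons were grown on poly-L-lysine-coated glass coverslips and used after 7–14 days in vitro. Cells were loaded with 6 μM Fura-2 AM for 45 min. Fluorometry was done in Locke-Hepes buffer at 37 °C with mild agitation, recorded over 1200 s. Cells were stimulated with NMDA or glutamate at 100 μM plus 10 μM glycine. Test compound was then added at cumulative rising concentrations. IC50 came from variable-slope nonlinear regression of % inhibition. Values are means ± SEM, n ≥ 3 separate experiments on three culture batches.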

Experiment [2] is described as follows: Antagonist activity against glutamate receptor in rat cerebellar granule neurons assessed as inhibition of glutamate-induced increase in intracellular calcium level by Fura-2 AM dye based fluorimetry. It is filed as functional, cell-based. In a few lines:
as §1
(Calcium assays in cells follow changes in intracellular calcium, usually with a dye or a luminescent sensor.)

Experiment [3] has as its system Human respirovirus 3. Description: Antiviral activity against parainfluenza virus 3 assessed as inhibition of viral replication. It is filed as functional, organism-based. In a few lines: (§2)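 Cell-culture virus replication assays. Inhibition of viral replication and compound cytotoxicity were scored by microscopic examination, then confirmed by a colorimetric MTS cell viability assay.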

Experiment [4] relates to Punta Toro virus. Description: Antiviral activity against Punta Toro virus assessed as inhibition of viral replication. The format is functional, organism-based. In short, it runs like this:
as §2

Experiment [5] has as its system Human alphaherpesvirus 2. The experiment in a line: Antiviral activity against HSV2 assessed as inhibition of viral replication. The format is functional, organism-based. In short, it runs like this: as §2
Experiment [6] relates to Vaccinia virus. The experiment in a line: Antiviral activity against Vaccinia virus assessed as inhibition of viral replication. The format is functional, organism-based. The settings on record: Orthopoxvirus vaccinia. In a few lines:
(§3)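 Cell-culture virus replication assay. Inhibition of virus-induced effects and compound cytotoxicity were scored by microscopic examination and confirmed by colorimetric MTS cell-viability readout.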

In experiment [7] the test system is Respiratory syncytial virus. Description: Antiviral activity against Respiratory syncytial virus assessed as inhibition of viral replication. The format is functional, organism-based. In a few lines:
as §2

Experiment [8] concerns Mammalian orthoreovirus 1. The experiment in a line: Antiviral activity against Reovirus 1 assessed as inhibition of viral replication. The format is functional, organism-based. In a few lines: as §2
Experiment [9] relates to Sindbis virus. Description: Antiviral activity against Sindbis virus assessed as inhibition of viral replication. The format is functional, organism-based. In short, it runs like this: as §2
Experiment [10] concerns Influenza B virus. Description: Antiviral activity against Influenza B virus (B/Hong Kong/05/1972) assessed as inhibition of viral replication. The format is functional, organism-based. In short, it runs like this: as §3
The test system of experiment [11] is Coxsackievirus B4. Description: Antiviral activity against Coxsackievirus B4 assessed as inhibition of viral replication. It is filed as functional, organism-based. In a few lines:
as §2

The test system of experiment [12] is Vesicular stomatitis virus. Description: Antiviral activity against Vesicular stomatitis virus assessed as inhibition of viral replication. It is filed as functional, organism-based. In short, it runs like this:
as §3

In experiment [13] the test system is Trypanosoma brucei. The experiment in a line: Antitrypanosomal activity against Trypanosoma brucei 427 assessed as parasite growth inhibition up to 5 mg/mL after 48 hrs. It is filed as functional, organism-based.
The subject of experiment [14] is Human alphaherpesvirus 1. The experiment in a line: Antiviral activity against HSV1 assessed as inhibition of viral replication. The format is functional, organism-based. In a few lines: as §2
Experiment [15] relates to Influenza A virus H3N2. The experiment in a line: Antiviral activity against Influenza A virus (A/Hong Kong/7/1987(H3N2)) assessed as inhibition of viral replication. The format is functional, organism-based. In a few lines: as §3
Experiment [16] relates to Influenza A virus. Description: Antiviral activity against Influenza A virus (A/Puerto Rico/8/34(H1N1)) assessed as inhibition of viral replication. It is filed as functional, organism-based. The settings on record: A/Puerto Rico/8/1934(H1N1). In a few lines: as §3
For experiment [17], the system named is Feline coronavirus. Description: Antiviral activity against Feline coronavirus assessed as inhibition of viral replication. The format is functional, organism-based. In short, it runs like this:
as §2

Experiment [18] has as its system Trypanosoma brucei. The experiment in a line: Antitrypanosomal activity against Trypanosoma brucei 427 assessed as parasite growth inhibition after 48 hrs. It is filed as functional, organism-based. The conditions noted are these: Trypanosoma brucei, 427, 48 h.

Structures are written as SMILES. The source made the active and inactive calls. The calls are words filed in the database; no cut-off is given here.

For orientation: IC50 means the point on the concentration scale where inhibition reaches its midpoint. Consider `CC12CC3CC(C1)CC(NN)(C3)O2`, for which the IC50 in experiment [1] is more than 200 µM; in [2], more than 500 µM.

As for `c1ccc(CNC23CC4CC(CC(C4)O2)C3)cc1`, the outcome in [3], in [4], in experiment [5], in [6], in experiment [7] and in experiment [8] was inactive. In addition, the result in [9], in [10], in experiment [11], in [12], in [13] and in experiment [14] was inactive. Moreover, the result in experiment [15], in [16] and in experiment [17] was inactive. For the same compound, the IC50 was more than 200 µM in [1] and more than 500 µM in experiment [2].

`NC12CC3CC(CC(C3)O1)C2`: the outcome in experiment [3], in experiment [4], in [5], in experiment [6], in [7] and in experiment [8] was inactive. Further, the outcome in experiment [9], in experiment [10], in [11], in experiment [12], in [13] and in [14] was inactive. Besides, the result in [15], in [16] and in experiment [17] was inactive. Also, the figures for the IC50 in experiment [1] and in experiment [2] were more than 200 µM and more than 500 µM, respectively.

`c1ccc(CN(Cc2ccccc2)C23CC4CC(CC(C4)O2)C3)cc1`: the values for the IC50 in [1] and in experiment [2] were more than 200 µM and more than 500 µM, respectively. Moreover, in experiment [13], the outcome was inactive.

As for `CCC12CC3CC(C1)CC(NC)(C3)O2`, the outcome in experiment [3], in experiment [4], in experiment [5], in [6], in experiment [7] and in [8] was inactive. The result in experiment [9], in experiment [10], in experiment [11], in experiment [12], in experiment [14] and in [15] was inactive. For the same compound, the outcome in [16] and in experiment [17] was inactive. The IC50 in experiment [1] is 32 µM; in [2], 108 µM.

On to `CCN(CC)C12CC3CC(CC(CC)(C3)O1)C2`, for which the results for the IC50 in experiment [1] and in experiment [2] were 14 µM and 22 µM, respectively.

For orientation: IC90 means the concentration at which the effect reaches the 90% level. Regarding `CC(N)C12CC3CC(CC(C3)C1)C2` (stereo not given) [RIMANTADINE], in experiment [18], the IC90 stood at 14 µM.

For `CNC12CC3CC(CC(C3)O1)C2`, the outcome in experiment [3], in [4], in experiment [5], in experiment [6], in experiment [7] and in [8] was inactive. The outcome in experiment [9], in experiment [10], in experiment [11], in [12], in experiment [13] and in [14] was inactive. The result in experiment [15], in [16] and in experiment [17] was inactive. In addition, the IC50 in [1] was more than 200 µM; in [2] it was more than 500 µM.

For the compound `CN(C)C12CC3CC(CC(C)(C3)O1)C2`, the IC50 was more than 200 µM in experiment [1], 3.97 µM in experiment [18] and more than 500 µM in experiment [2]. Besides, the IC90 in experiment [18] came out at 6.82 µM.

Take `CN(Cc1ccccc1)C12CC3CC(CC(C3)O1)C2`: the IC50 in experiment [1] was more than 200 µM; in experiment [2] it was more than 500 µM. Also, in experiment [13], the result was inactive.

As for `CCC12CC3CC(C1)CC(NCc1ccccc1)(C3)O2`, the values for the IC50 in experiment [1] and in [2] were more than 200 µM and more than 500 µM, respectively.

For the compound `CCC12CC3CC(C1)CC(N(C)C)(C3)O2`, the half-maximal inhibitory concentration (IC50) stood at 55 µM in [1], 10.9 µM in experiment [18] and 106 µM in [2]. Further, the IC90 in [18] was determined as 15.5 µM.

As for `CN(CCc1ccccc1)C12CC3CC(CC(C3)O1)C2`, the IC50 in [1] is more than 200 µM; in experiment [2], more than 500 µM. Further, the outcome in [13] was inactive.

For `NC12CC3CC(CC(C3)C1)C2` [AMANTADINE], the IC50 in experiment [18] was more than 130 µM.

With `CC12CC3CC(C1)CC(N)(C3)O2`, the IC50 is more than 200 µM in experiment [1] and more than 500 µM in experiment [2].

For the compound `NNC12CC3CC(C1)CC(c1ccccc1)(C3)O2`, the IC50 in experiment [2] is more than 500 µM.

For the compound `CCC12CC3CC(C1)CC(NN)(C3)O2`, the IC50 in experiment [2] is more than 500 µM.

`CCC12CC3CC(C1)CC(N(C)Cc1ccccc1)(C3)O2`: the IC50 was more than 200 µM in [1] and more than 500 µM in experiment [2].

As for `NC12CC3CC(C1)CC(c1ccccc1)(C3)O2`, the result in experiment [3], in experiment [4], in [5], in experiment [6], in experiment [7] and in [8] was inactive. For the same compound, the outcome in experiment [9], in experiment [10], in [11], in [12], in experiment [14] and in [15] was inactive. The outcome in experiment [16] and in experiment [17] was inactive. Further, the IC50 in experiment [1] was 226 µM; in experiment [2], 350 µM.

With `c1ccc(CCNC23CC4CC(CC(C4)O2)C3)cc1`, the IC50 in experiment [1] is more than 200 µM; in experiment [2], more than 500 µM. Further, the result in [13] was inactive.

As for `CCC12CC3CC(CC(N)(C3)O1)C2`, the results for the IC50 in experiment [1] and in [2] were 83 µM and 223 µM, respectively.

Take `NC12CC3CC(C1)CC(C1CCCCC1)(C3)O2`: the result in [3], in experiment [4], in [5], in experiment [6], in experiment [7] and in experiment [8] was inactive. Besides, the result in experiment [9], in experiment [10], in [11], in experiment [12], in experiment [14] and in [15] was inactive. Moreover, the outcome in [16] and in [17] was inactive. Besides, the half-maximal inhibitory concentration (IC50) in [1] was 94 µM; in [2], more than 500 µM.
